# Data reported in ChEMBL document CHEMBL1124128, “Angiotensin-converting enzyme inhibitors. Mercaptan, carboxyalkyl dipeptide, and phosphinic acid inhibitors incorporating 4-substituted prolines” (J Med Chem, 1988).
# pIC50: −log10 of the molar value. Values joined by “and” are separate entries in the source; they are usually repeats but may differ in a detail not shown here. Identical values can stand only once.
# Tests used:
# [1] = biological target: T1, Angiotensin-converting enzyme (Rattus norvegicus, UniProt P47820); assay: In vitro inhibitory activity against angiotensin I converting enzyme of rats.; conditions: read-out: I50
# T1 sequence (P47820 whole entry): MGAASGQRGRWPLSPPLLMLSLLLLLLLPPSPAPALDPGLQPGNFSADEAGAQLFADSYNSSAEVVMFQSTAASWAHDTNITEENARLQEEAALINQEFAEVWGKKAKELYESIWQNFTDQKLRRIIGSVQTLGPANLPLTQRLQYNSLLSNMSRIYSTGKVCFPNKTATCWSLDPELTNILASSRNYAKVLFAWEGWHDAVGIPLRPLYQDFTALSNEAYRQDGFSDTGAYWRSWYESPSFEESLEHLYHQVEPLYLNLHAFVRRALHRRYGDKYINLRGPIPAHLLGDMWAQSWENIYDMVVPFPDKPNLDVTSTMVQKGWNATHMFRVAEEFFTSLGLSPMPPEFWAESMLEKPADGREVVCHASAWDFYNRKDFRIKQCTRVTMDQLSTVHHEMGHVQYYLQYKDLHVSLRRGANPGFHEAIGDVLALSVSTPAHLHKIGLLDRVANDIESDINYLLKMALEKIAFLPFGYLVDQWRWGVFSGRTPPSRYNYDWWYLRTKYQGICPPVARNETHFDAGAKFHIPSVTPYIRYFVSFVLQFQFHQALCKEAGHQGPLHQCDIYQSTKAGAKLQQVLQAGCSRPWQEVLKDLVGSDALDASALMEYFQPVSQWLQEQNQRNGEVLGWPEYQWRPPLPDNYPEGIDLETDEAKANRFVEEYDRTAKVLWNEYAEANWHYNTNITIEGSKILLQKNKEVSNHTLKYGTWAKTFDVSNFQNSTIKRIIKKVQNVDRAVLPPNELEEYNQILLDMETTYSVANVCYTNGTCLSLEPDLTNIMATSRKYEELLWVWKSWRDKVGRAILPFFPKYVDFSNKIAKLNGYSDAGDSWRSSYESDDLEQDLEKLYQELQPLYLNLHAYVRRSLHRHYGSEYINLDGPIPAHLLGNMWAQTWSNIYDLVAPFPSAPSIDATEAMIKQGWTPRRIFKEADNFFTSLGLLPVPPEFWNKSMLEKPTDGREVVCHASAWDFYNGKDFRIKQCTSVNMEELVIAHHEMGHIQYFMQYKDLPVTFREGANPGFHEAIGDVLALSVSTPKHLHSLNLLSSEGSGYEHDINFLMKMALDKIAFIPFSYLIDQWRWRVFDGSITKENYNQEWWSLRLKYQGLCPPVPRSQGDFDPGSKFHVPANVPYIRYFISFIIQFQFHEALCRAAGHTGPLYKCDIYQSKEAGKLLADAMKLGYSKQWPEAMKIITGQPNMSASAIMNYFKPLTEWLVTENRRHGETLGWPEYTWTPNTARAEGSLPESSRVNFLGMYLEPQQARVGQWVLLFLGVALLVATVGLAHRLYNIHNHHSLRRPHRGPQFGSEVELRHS
# [2] = tested on: Rattus norvegicus; assay: % Inhibition of angiotensin-I induced pressor response in normotensive rats after peroral dosing of 1.5 umol/kg; assay type: functional; conditions: po
# Summary of the method: (§1)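 Conscious, unrestrained catheterized male Sprague–Dawley rats (225–275 g) had direct aortic pressure recording. Baseline pressor responses were taken to AI (310 ng/kg iv) and AII (100 ng/kg iv). Compound was given orally in water, 5% NaHCO3 or 1% agar suspension. AI and AII responses were then tracked up to 280 min. Maximum % inhibition is the mean response of four animals per dose.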
# [3] = tested on: Rattus norvegicus; assay: % Inhibition of angiotensin-I induced pressor response in normotensive rats after intravenous dosing of 0.015 umol/kg; assay type: functional
# Summary of the method: (§2)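 Male Sprague–Dawley rats (225–275 g) fitted with indwelling abdominal aorta and vena cava catheters, recovered at least 2 weeks, then tested conscious and unrestrained. Aortic pressure was recorded directly. Pressor responses to AI (310 ng/kg iv) and AII (100 ng/kg iv) were taken before dosing. Compound was given iv in water or 5% NaHCO3, and responses were followed up to 70 min. Maximum % inhibition is the mean of four animals per dose.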
# [4] = tested on: Rattus norvegicus; assay: % Inhibition of angiotensin-I induced pressor response in normotensive rats after peroral dosing of 0.5 umol/kg; assay type: functional; conditions: po; summary of the method: as §1
# [5] = tested on: Rattus norvegicus; assay: % Inhibition of angiotensin-I induced pressor response in normotensive rats after peroral dosing of 5 umol/kg; assay type: functional; conditions: po; summary of the method: as §1
# [6] = tested on: Rattus norvegicus; assay: % Inhibition of angiotensin-I induced pressor response in normotensive rats after intravenous dosing of 0.05 umol/kg; assay type: functional; summary of the method: as §2
# [7] = tested on: Rattus norvegicus; assay: % Inhibition of angiotensin-I induced pressor response in normotensive rats after intravenous dosing of 0.15 umol/kg; assay type: functional
# Summary of the method: (§3)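 Conscious, unrestrained male Sprague–Dawley rats (225–275 g) with indwelling aortic and vena caval catheters, allowed at least 2 weeks of recovery. Aortic pressure recorded directly. Baseline pressor responses to AI (310 ng/kg iv) and AII (100 ng/kg iv) were taken first. Compound was given iv in 0.1 mL water or 5% NaHCO3, and responses were followed for up to 70 min. Maximum % inhibition is the mean of four animals per dose.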
# [8] = tested on: Rattus norvegicus; assay: % Inhibition of angiotensin-I induced pressor response in normotensive rats after peroral dosing of 15 umol/kg; assay type: functional; conditions: po; summary of the method: as §1
# [9] = biological target: T2, Angiotensin-converting enzyme (Rattus norvegicus) (UniProt P47820); assay: In vitro inhibition of rat Angiotensin I converting enzyme
# T2 sequence (whole entry): T1 sequence (P47820 whole entry)
# [10] = tested on: Rattus norvegicus; assay: % Inhibition of angiotensin-I induced pressor response in normotensive rats after intravenous dosing of 0.5 umol/kg; assay type: functional; summary of the method: as §3
# [11] = biological target: T2, Angiotensin-converting enzyme (Rattus norvegicus); assay: Evaluated for inhibition of Angiotensin I converting enzyme in rat; assay type: functional; conditions: concentration not given here
# [12] = tested on: Rattus norvegicus; assay: % Inhibition of angiotensin-I induced pressor response in normotensive rats after intravenous dosing of 1.5 umol/kg; assay type: functional; summary of the method: as §3
# [13] = tested on: Rattus norvegicus; assay: % Inhibition of angiotensin-I induced pressor response in normotensive rats after intravenous dosing of 5 umol/kg; assay type: functional; summary of the method: as §3
# [14] = tested on: Rattus norvegicus; assay: % Inhibition of angiotensin-I induced pressor response in normotensive rats after peroral dosing of 50 umol/kg; assay type: functional; conditions: po; summary of the method: as §1
pIC50 [1],Structure (SMILES),inhibition in vivo at 0.05 µmol/kg [6],inhibition in vivo at 0.15 µmol/kg [7],other results
8.70,C[C@H](N[C@@H](CCc1ccccc1)C(=O)O)C(=O)N1C[C@@H](Sc2ccccc2)C[C@H]1C(=O)O,43%,85%,inhibition in vivo at 1.5 µmol/kg [2]: 31%; inhibition in vivo at 0.015 µmol/kg [3]: 20%; inhibition in vivo at 0.5 µmol/kg [4]: 23%; inhibition in vivo at 5 µmol/kg [5]: 67%; inhibition in vivo at 15 µmol/kg [8]: 78%
7.77,C[C@H](CS)C(=O)N1C[C@@H](Sc2ccc(F)cc2)C[C@H]1C(=O)O,–,–,–
7.34,C[C@H](CS)C(=O)N1C[C@@H]([S+]([O-])c2ccccc2)C[C@H]1C(=O)O (stereo partly drawn),–,–,–
7.55,C[C@H](CS)C(=O)N1C[C@@H](S(=O)(=O)c2ccccc2)C[C@H]1C(=O)O,–,–,–
8.55,CO[C@H]1C[C@@H](C(=O)O)N(C(=O)[C@H](C)CS)C1,–,–,–
8.14,COC1(OC)C[C@@H](C(=O)O)N(C(=O)[C@H](C)CS)C1,–,–,–
8.30,CS[C@@H]1C[C@@H](C(=O)O)N(C(=O)[C@H](C)N[C@@H](CCc2ccccc2)C(=O)O)C1,69%,77%,inhibition in vivo at 0.015 µmol/kg [3]: 29%
7.02,C[C@H](CS)C(=O)N1C[C@@H](Sc2ccc3ccccc3c2)C[C@H]1C(=O)O,–,–,–
8.54,C[C@H](CS)C(=O)N1CC2(C[C@H]1C(=O)O)OCCO2,–,–,–
7.59,C[C@H](CS)C(=O)N1C[C@H](O)C[C@H]1C(=O)O,–,–,–
7.80,C[C@H](CS)C(=O)N1CC(=O)C[C@H]1C(=O)O,–,–,–
7.89,C[C@H](CS)C(=O)N1C[C@@H](Oc2ccc3ccccc3c2)C[C@H]1C(=O)O,–,–,–
8.70,C[C@H](CS)C(=O)N1C[C@@H](C2CCCCC2)C[C@H]1C(=O)O,–,–,–
8.52,CS[C@H]1C[C@@H](C(=O)O)N(C(=O)[C@H](C)CS)C1,–,–,–
8.30,C[C@H](N[C@@H](CCc1ccccc1)C(=O)O)C(=O)N1C[C@@H](c2ccccc2)C[C@H]1C(=O)O,–,–,–
8.07,C[C@H](CS)C(=O)N1C[C@@H](O)C[C@H]1C(=O)O,–,–,–

# Further lines, the compound ahead of its results:
Structure (SMILES),pIC50 [1],inhibition in vivo at 0.05 µmol/kg [6],inhibition in vivo at 0.15 µmol/kg [7],other results
C[C@H](CS)C(=O)N1C[C@@H](Sc2ccccc2)C[C@H]1C(=O)O [ZOFENOPRILAT],8.10,–,–,–
C[C@H](N[C@@H](CCc1ccccc1)C(=O)O)C(=O)N1CCC[C@H]1C(=O)O [ENALAPRILAT ANHYDROUS],–,67%,90%,inhibition in vivo at 0.015 µmol/kg [3]: 11%; inhibition in vivo at 5 µmol/kg [5]: 46%; inhibition in vivo at 15 µmol/kg [8]: 85%
CCOC(=O)[C@H](CCc1ccccc1)N[C@@H](C)C(=O)N1C[C@@H](Sc2ccccc2)C[C@H]1C(=O)O,–,–,–,inhibition in vivo at 1.5 µmol/kg [2]: 81%; inhibition in vivo at 0.5 µmol/kg [4]: 29%; inhibition in vivo at 5 µmol/kg [5]: 86%
C[C@H](N[C@@H](CCc1ccccc1)C(=O)O)C(=O)N1C[C@H](Sc2ccccc2)C[C@H]1C(=O)O,8.70,94%,–,inhibition in vivo at 0.015 µmol/kg [3]: 57%
O=C(O)[C@@H]1C[C@H](Cc2ccccc2)CN1C(=O)CP(=O)(O)CCCCc1ccccc1,–,–,–,T50 [9]: 10 nM
O=C(O)[C@@H]1C[C@H](C2CCCCC2)CN1C(=O)CP(=O)(O)CCCCc1ccccc1,–,26%,73%,T50 [9]: 7 nM; inhibition in vivo at 0.5 µmol/kg [10]: 84%; inhibition in vivo at 5 µmol/kg [5]: 13%; inhibition [11]: 72%
C[C@H]1C[C@@H](C(=O)O)N(C(=O)[C@H](C)CS)C1,8.70,–,–,–
O=C(O)[C@@H]1C[C@H](c2ccccc2)CN1C(=O)CP(=O)(O)CCCCc1ccccc1,–,16%,69%,T50 [9]: 7 nM; inhibition in vivo at 0.5 µmol/kg [10]: 97%
C[C@H](CS)C(=O)N1C[C@@H](c2ccccc2)C[C@H]1C(=O)O,7.52,–,–,–
CO[C@H]1C[C@@H](C(=O)O)N(C(=O)CP(=O)(O)CCCCc2ccccc2)C1,–,16%,55%,T50 [9]: 60 nM; inhibition in vivo at 0.5 µmol/kg [10]: 90%
CO[C@@H]1C[C@@H](C(=O)O)N(C(=O)[C@H](C)CS)C1,7.92,–,–,–
O=C(O)[C@@H]1C[C@@H](Sc2ccccc2)CN1C(=O)CP(=O)(O)CCCCc1ccccc1,–,20%,19%,inhibition in vivo at 1.5 µmol/kg [12]: 69%; T50 [9]: 17 nM; inhibition in vivo at 5 µmol/kg [13]: 78%; inhibition in vivo at 0.5 µmol/kg [10]: 48%
O=C(O)[C@@H]1CC2(CN1C(=O)CP(=O)(O)CCCCc1ccccc1)SCCS2,–,47%,80%,inhibition in vivo at 0.015 µmol/kg [3]: 20%; T50 [9]: 4 nM and 2 nM; inhibition in vivo at 0.5 µmol/kg [10]: 90%; inhibition in vivo at 5 µmol/kg [5]: 28%; inhibition in vivo at 50 µmol/kg [14]: 94%; inhibition in vivo at 15 µmol/kg [8]: 74%
C[C@H](CS)C(=O)N1CC2(C[C@H]1C(=O)O)SCCS2,8.19,–,–,–
O=C(O)[C@@H]1C[C@H](Sc2ccccc2)CN1C(=O)CP(=O)(O)CCCCc1ccccc1,–,–,27%,inhibition in vivo at 1.5 µmol/kg [12]: 65%; T50 [9]: 20 nM; inhibition in vivo at 5 µmol/kg [13]: 88%; inhibition in vivo at 0.5 µmol/kg [10]: 34%
C[C@H](N[C@@H](CCc1ccccc1)C(=O)O)C(=O)N1C[C@@H](C2CCCCC2)C[C@H]1C(=O)O,8.30,48%,92%,inhibition in vivo at 0.015 µmol/kg [3]: 21%
CS[C@H]1C[C@@H](C(=O)O)N(C(=O)CP(=O)(O)CCCCc2ccccc2)C1,–,–,29%,inhibition in vivo at 1.5 µmol/kg [12]: 89%; T50 [9]: 32 nM; inhibition in vivo at 0.5 µmol/kg [10]: 69%
CS[C@@H]1C[C@@H](C(=O)O)N(C(=O)CP(=O)(O)CCCCc2ccccc2)C1,–,44%,27%,inhibition in vivo at 0.015 µmol/kg [3]: 7%; T50 [9]: 29 nM; inhibition in vivo at 0.5 µmol/kg [10]: 79%
C[C@H](CS)C(=O)N1C[C@@H](Sc2ccc(Cl)cc2)C[C@H]1C(=O)O,7.96,–,–,–
O=C(O)[C@@H]1C[C@@H](c2ccccc2)CN1C(=O)CP(=O)(O)CCCCc1ccccc1,–,17%,37%,T50 [9]: 120 nM; inhibition in vivo at 0.5 µmol/kg [10]: 76%
CCOC(=O)[C@H](CCc1ccccc1)N[C@@H](C)C(=O)N1CCC[C@H]1C(=O)O,–,–,–,inhibition in vivo at 1.5 µmol/kg [2]: 84%; inhibition in vivo at 0.5 µmol/kg [4]: 50%; inhibition in vivo at 5 µmol/kg [5]: 83%
C[C@H](CS)C(=O)N1C[C@@H](Oc2ccccc2)C[C@H]1C(=O)O,7.01,–,–,–
